According to ChEMBL document CHEMBL4043093, “2-Oxo-3, 4-dihydropyrimido[4, 5-d]pyrimidinyl derivatives as new irreversible pan fibroblast growth factor receptor (FGFR) inhibitors” (Eur J Med Chem, 2017):

What was measured:
[1] = test system: Tyrosine-protein kinase ABL1 (Homo sapiens), P00519 [F317I]; experiment: Inhibition of human non-phosphorylated ABL1 F317I mutant (S229 to K512 residues) expressed in HEK293 cells assessed as residual activity at 1000 nM after 30 mins by Kinomescan method relative to control; format: cell-based
Outline: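 KINOMEscan binding panel of 456 kinases, with the test compound at a single concentration of 1 µM. Read-out is Percent Control.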

[2] = test system: Tyrosine-protein kinase ABL1 (Homo sapiens), P00519 [F317L]; experiment: Inhibition of human phosphorylated ABL1 F317L mutant (S229 to K512 residues) expressed in HEK293 cells assessed as residual activity at 1000 nM after 30 mins by Kinomescan method relative to control; format: cell-based
Tyrosine-protein kinase ABL1 (Homo sapiens), P00519 [F317L], sequence (P00519 whole entry F317L, the tested form may be a part): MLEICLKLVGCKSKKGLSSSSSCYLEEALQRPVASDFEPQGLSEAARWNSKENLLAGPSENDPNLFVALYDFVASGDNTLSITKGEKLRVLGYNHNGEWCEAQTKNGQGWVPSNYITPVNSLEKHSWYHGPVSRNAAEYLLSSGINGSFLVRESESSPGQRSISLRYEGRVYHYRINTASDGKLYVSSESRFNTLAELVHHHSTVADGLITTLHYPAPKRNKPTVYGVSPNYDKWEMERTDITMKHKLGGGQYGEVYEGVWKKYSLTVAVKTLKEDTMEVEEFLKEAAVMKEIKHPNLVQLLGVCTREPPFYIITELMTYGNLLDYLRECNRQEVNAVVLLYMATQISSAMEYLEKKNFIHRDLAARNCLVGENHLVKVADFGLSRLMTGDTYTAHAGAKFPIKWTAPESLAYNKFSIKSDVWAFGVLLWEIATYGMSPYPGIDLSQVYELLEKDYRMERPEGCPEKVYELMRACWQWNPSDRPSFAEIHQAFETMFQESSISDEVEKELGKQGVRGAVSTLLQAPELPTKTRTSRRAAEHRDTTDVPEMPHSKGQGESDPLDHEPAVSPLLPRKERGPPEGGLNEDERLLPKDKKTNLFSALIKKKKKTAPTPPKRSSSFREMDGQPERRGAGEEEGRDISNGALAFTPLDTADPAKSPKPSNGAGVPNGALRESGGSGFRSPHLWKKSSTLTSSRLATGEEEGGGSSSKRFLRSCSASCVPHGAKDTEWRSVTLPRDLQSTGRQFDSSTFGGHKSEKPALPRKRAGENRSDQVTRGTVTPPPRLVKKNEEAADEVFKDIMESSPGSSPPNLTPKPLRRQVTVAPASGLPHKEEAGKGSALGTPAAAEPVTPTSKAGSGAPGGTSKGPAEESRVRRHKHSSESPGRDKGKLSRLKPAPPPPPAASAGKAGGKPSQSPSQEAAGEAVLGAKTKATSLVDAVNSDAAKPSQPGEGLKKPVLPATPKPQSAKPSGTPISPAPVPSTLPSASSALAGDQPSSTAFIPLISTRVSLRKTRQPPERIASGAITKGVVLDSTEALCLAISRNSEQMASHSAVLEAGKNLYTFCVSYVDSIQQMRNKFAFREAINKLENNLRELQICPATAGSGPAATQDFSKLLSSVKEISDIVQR
Outline: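 Single-point screen at a fixed 1 µM, run within a 456-kinase DiscoveRx KINOMEscan panel. Each kinase's read-out is Percent Control, i.e. signal relative to a control without compound. Hits were scored by a Percent Control < 35 cut-off, and an S(35) selectivity score was calculated across the non-mutant kinases.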

[3] = molecular target: Macrophage colony-stimulating factor 1 receptor (Homo sapiens) (UniProt P07333); experiment: Inhibition of wild-type human partial length autoinhibited CSF1R (Y538 to S939 residues) expressed in HEK293 cells assessed as residual activity at 1000 nM after 30 mins by Kinomescan method relative to control; format: cell-based
[4] = molecular target: Dual specificity tyrosine-phosphorylation-regulated kinase 2 (Homo sapiens) (UniProt Q92630); experiment: Inhibition of wild-type human full length DYRK2 (M1 to S528 residues) expressed in HEK293 cells assessed as residual activity at 1000 nM after 30 mins by Kinomescan method relative to control; format: cell-based
Dual specificity tyrosine-phosphorylation-regulated kinase 2 (Homo sapiens), sequence (Q92630 whole entry, the tested form may be a part): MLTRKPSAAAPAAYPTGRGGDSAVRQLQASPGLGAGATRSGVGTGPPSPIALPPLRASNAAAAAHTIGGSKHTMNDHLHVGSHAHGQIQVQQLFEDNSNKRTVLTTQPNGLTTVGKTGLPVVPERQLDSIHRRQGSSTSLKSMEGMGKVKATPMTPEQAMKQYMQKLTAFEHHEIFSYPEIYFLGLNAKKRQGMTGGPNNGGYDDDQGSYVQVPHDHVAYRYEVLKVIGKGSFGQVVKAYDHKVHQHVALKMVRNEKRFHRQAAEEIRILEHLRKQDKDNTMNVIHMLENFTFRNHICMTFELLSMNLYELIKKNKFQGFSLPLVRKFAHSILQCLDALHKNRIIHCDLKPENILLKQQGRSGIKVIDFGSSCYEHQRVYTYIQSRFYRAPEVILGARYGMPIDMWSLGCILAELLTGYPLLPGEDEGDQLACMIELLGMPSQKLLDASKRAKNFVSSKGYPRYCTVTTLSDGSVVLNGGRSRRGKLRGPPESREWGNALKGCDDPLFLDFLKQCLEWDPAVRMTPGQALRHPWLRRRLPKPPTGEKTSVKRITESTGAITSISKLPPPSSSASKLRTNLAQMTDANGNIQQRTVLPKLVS
Outline: (§1)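 Single-concentration screen at 1 µM across a 456-kinase KINOMEscan panel. The read-out is Percent Control for each kinase.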

[5] = molecular target: Ephrin type-A receptor 6 (Homo sapiens) (UniProt Q9UF33); experiment: Inhibition of wild-type human partial length EPHA6 (Y700 to E1046 residues) expressed in Escherichia coli BL21 assessed as residual activity at 1000 nM after 30 mins by Kinomescan method relative to control
Ephrin type-A receptor 6 (Homo sapiens), sequence (Q9UF33 whole entry, the tested form may be a part): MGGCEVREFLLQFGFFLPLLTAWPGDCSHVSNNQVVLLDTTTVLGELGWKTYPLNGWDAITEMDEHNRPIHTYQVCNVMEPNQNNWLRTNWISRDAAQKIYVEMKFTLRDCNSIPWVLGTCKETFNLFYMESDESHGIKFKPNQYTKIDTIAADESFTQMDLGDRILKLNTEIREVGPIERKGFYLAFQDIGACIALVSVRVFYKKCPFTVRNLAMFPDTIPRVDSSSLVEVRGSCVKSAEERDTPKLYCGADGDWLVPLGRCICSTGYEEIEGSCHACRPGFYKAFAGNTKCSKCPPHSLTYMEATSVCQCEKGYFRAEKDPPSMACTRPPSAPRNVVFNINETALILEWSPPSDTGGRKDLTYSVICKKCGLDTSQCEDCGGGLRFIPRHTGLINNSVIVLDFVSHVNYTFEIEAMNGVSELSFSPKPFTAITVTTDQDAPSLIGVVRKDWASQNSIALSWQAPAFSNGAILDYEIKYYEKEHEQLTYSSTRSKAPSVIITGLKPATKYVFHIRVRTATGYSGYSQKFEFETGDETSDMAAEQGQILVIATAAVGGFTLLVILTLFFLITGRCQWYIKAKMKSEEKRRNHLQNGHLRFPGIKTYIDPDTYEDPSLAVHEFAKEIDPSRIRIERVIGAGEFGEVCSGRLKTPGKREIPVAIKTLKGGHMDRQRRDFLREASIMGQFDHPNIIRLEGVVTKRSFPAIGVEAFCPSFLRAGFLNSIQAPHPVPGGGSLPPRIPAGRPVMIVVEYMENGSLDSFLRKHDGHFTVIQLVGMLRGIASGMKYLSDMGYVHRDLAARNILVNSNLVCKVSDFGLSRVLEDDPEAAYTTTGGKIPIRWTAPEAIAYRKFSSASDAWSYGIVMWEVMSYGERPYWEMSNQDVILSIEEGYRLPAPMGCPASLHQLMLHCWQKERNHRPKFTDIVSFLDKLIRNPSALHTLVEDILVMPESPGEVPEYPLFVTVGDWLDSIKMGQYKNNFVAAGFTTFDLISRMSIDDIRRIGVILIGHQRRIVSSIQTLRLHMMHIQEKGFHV

[6] = molecular target: Rhodopsin kinase GRK1 (Homo sapiens) (UniProt Q15835); experiment: Inhibition of wild-type human full length GRK1 (M1 to S563 residues) expressed in HEK293 cells assessed as residual activity at 1000 nM after 30 mins by Kinomescan method relative to control; format: cell-based; outline: as §1
[7] = molecular target: Insulin-like growth factor 1 receptor (Homo sapiens) (UniProt P08069); experiment: Inhibition of wild-type human partial length IGF1R (L972 to D1294 residues) expressed in Escherichia coli BL21 assessed as residual activity at 1000 nM after 30 mins by Kinomescan method relative to control
[8] = molecular target: Tyrosine-protein kinase JAK3 (Homo sapiens) (UniProt P52333); experiment: Inhibition of wild-type human partial length JAK3 JH1 catalytic domain (I781 to S1124 residues) expressed in HEK293 cells assessed as residual activity at 1000 nM after 30 mins by Kinomescan method relative to control; format: cell-based
Tyrosine-protein kinase JAK3 (Homo sapiens), sequence (P52333 whole entry, the tested form may be a part): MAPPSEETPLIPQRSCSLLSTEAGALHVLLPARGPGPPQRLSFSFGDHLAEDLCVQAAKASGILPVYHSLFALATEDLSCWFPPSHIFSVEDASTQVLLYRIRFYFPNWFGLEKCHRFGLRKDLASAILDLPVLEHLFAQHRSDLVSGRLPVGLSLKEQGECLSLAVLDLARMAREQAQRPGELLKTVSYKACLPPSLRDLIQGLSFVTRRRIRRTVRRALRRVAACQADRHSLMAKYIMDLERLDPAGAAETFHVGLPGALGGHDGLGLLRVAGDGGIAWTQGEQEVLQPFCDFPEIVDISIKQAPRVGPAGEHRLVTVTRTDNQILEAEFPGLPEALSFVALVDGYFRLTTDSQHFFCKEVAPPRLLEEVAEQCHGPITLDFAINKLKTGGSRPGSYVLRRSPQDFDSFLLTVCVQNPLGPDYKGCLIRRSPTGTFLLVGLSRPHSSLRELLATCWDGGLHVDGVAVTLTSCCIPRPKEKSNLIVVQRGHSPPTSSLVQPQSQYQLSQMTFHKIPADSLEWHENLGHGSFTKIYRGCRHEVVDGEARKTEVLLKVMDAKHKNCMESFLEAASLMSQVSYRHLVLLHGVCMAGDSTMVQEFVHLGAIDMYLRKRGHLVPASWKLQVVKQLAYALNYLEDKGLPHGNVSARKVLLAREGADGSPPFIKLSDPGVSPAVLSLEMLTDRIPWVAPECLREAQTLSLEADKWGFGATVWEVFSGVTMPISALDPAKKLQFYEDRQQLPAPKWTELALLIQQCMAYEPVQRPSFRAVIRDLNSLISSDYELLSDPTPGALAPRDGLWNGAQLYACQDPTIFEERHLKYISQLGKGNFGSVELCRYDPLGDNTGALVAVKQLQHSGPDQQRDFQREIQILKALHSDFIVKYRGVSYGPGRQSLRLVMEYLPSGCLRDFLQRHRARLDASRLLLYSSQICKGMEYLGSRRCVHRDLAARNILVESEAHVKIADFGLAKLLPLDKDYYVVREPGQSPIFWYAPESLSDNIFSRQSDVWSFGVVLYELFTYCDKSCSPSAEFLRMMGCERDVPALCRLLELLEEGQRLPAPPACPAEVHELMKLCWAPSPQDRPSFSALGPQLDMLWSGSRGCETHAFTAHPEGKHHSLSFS

[9] = molecular target: Leucine-rich repeat serine/threonine-protein kinase 2 (Homo sapiens) (UniProt Q5S007); experiment: Inhibition of wild-type human partial length LRRK2 (H970 to E2527 residues) expressed in HEK293 cells assessed as residual activity at 1000 nM after 30 mins by Kinomescan method relative to control; format: cell-based
[10] = molecular target: Mitogen-activated protein kinase kinase kinase kinase 2 (Homo sapiens) (UniProt Q12851); experiment: Inhibition of wild-type human partial length MAP4K2 (M1 to G318 residues) expressed in HEK293 cells assessed as residual activity at 1000 nM after 30 mins by Kinomescan method relative to control; format: cell-based
[11] = molecular target: Hepatocyte growth factor receptor (Homo sapiens) (UniProt P08581); experiment: Inhibition of wild-type human partial length MET (D1010 to S1367 residues) expressed in Escherichia coli BL21 assessed as residual activity at 1000 nM after 30 mins by Kinomescan method relative to control
[12] = molecular target: Serine/threonine-protein kinase Nek7 (Homo sapiens) (UniProt Q8TDX7); experiment: Inhibition of wild-type human full length NEK7 (M1 to S302 residues) expressed in Escherichia coli BL21 assessed as residual activity at 1000 nM after 30 mins by Kinomescan method relative to control; outline: as §1
Serine/threonine-protein kinase Nek7 (Homo sapiens), sequence (Q8TDX7 whole entry, looked up, the tested form may be a part): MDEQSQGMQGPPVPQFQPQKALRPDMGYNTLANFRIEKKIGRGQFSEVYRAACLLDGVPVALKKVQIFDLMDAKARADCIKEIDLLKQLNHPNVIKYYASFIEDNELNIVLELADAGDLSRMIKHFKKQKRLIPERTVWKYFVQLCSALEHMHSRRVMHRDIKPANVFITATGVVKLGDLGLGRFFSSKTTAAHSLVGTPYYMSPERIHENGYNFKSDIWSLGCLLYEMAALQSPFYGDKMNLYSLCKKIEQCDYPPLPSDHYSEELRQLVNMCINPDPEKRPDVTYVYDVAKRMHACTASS

[13] = molecular target: Serine/threonine-protein kinase PAK 3 (Homo sapiens) (UniProt O75914); experiment: Inhibition of wild-type human full length PAK3 (M1 to R544 residues) expressed in Escherichia coli BL21 assessed as residual activity at 1000 nM after 30 mins by Kinomescan method relative to control; outline: as §1
[14] = molecular target: Serine/threonine-protein kinase PAK 4 (Homo sapiens) (UniProt O96013); experiment: Inhibition of wild-type human partial length PAK4 (Q144 to R438 residues) expressed in Escherichia coli BL21 assessed as residual activity at 1000 nM after 30 mins by Kinomescan method relative to control
[15] = molecular target: Serine/threonine-protein kinase PAK 6 (Homo sapiens) (UniProt Q9NQU5); experiment: Inhibition of wild-type human partial length PAK6 (N298 to C681 residues) expressed in Escherichia coli BL21 assessed as residual activity at 1000 nM after 30 mins by Kinomescan method relative to control
[16] = molecular target: Phosphorylase b kinase gamma catalytic chain, skeletal muscle/heart isoform (Homo sapiens) (UniProt Q16816); experiment: Inhibition of wild-type human full length PHKG1 (M1 to Y387 residues) expressed in Escherichia coli BL21 assessed as residual activity at 1000 nM after 30 mins by Kinomescan method relative to control; outline: as §1
[17] = molecular target: cAMP-dependent protein kinase catalytic subunit PRKX (Homo sapiens) (UniProt P51817); experiment: Inhibition of wild-type human partial length PRKX (M1 to F358 residues) expressed in Escherichia coli BL21 assessed as residual activity at 1000 nM after 30 mins by Kinomescan method relative to control
[18] = molecular target: Serine/threonine-protein kinase RIO1 (Homo sapiens) (UniProt Q9BRS2); experiment: Inhibition of wild-type human full length RIOK1 (M1 to K568 residues) expressed in Escherichia coli BL21 assessed as residual activity at 1000 nM after 30 mins by Kinomescan method relative to control
[19] = molecular target: Ribosomal protein S6 kinase alpha-4 (Homo sapiens) (UniProt O75676); experiment: Inhibition of wild-type human partial length N-terminal RPS6KA4 kinase domain 1 expressed in Escherichia coli BL21 assessed as residual activity at 1000 nM after 30 mins by Kinomescan method relative to control
Ribosomal protein S6 kinase alpha-4 (Homo sapiens), sequence (O75676 whole entry, looked up, the tested form may be a part): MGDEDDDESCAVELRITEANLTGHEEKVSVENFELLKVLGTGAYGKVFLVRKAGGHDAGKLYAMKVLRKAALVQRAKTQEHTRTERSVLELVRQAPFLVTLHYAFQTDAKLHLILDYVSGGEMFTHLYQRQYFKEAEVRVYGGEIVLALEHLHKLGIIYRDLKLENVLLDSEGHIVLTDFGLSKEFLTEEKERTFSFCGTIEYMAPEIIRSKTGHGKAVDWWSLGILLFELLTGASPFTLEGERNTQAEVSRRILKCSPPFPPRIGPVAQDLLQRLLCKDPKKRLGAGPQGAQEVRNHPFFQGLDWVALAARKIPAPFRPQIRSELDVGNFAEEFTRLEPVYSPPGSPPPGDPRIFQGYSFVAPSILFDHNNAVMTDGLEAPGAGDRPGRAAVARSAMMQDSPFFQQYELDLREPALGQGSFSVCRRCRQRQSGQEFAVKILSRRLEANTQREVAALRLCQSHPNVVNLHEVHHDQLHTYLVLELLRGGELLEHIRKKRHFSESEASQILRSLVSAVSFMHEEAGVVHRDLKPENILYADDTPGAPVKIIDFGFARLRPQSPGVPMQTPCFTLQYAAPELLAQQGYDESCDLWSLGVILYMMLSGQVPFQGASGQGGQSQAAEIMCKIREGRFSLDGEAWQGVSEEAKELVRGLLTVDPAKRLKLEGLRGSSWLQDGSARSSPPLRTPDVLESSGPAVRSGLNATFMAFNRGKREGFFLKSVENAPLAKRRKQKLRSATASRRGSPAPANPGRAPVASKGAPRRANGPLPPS

[20] = molecular target: Serine/threonine-protein kinase SIK2 (Homo sapiens) (UniProt Q9H0K1); experiment: Inhibition of wild-type human full length SIK2 (M1 to N926 residues) expressed in Escherichia coli BL21 assessed as residual activity at 1000 nM after 30 mins by Kinomescan method relative to control
[21] = molecular target: Dual specificity protein kinase TTK (Homo sapiens) (UniProt P33981); experiment: Inhibition of wild-type human partial length TTK (N505 to V798 residues) expressed in Escherichia coli BL21 assessed as residual activity at 1000 nM after 30 mins by Kinomescan method relative to control

**Q.** `COc1cc(OC)c(Cl)c(N2Cc3cnc(Nc4ccc(F)cc4)nc3N(C3CCN(C(=O)/C=C/CN(C)C)CC3)C2=O)c1Cl` was tested. Which Activity [1] did it give?
**A.** The Activity was 100%.

**Q.** And the Activity [2]?
**A.** Its Activity is 64%.

**Q.** And the Activity [3]?
**A.** Its Activity is 74%.

**Q.** And the Activity [4]?
**A.** Its Activity is 100%.

**Q.** What about the Activity [5] of the same compound?
**A.** Its Activity is 100%.

**Q.** What about the Activity [6] of the same compound?
**A.** The Activity was 79%.

**Q.** And the Activity [7]?
**A.** The Activity was 83%.

**Q.** And the Activity [8]?
**A.** The Activity was 98%.

**Q.** What about the Activity [9] of the same compound?
**A.** Its Activity is 100%.

**Q.** And the Activity [10]?
**A.** The Activity was 100%.

**Q.** What about the Activity [11] of the same compound?
**A.** The Activity was 96%.

**Q.** And the Activity [12]?
**A.** Its Activity is 100%.

**Q.** And the Activity [13]?
**A.** The Activity was 99%.

**Q.** What about the Activity [14] of the same compound?
**A.** Its Activity is 100%.

**Q.** What about the Activity [15] of the same compound?
**A.** Its Activity is 100%.

**Q.** What about the Activity [16] of the same compound?
**A.** The Activity was 92%.

**Q.** And the Activity [17]?
**A.** The Activity was 100%.

**Q.** And the Activity [18]?
**A.** Its Activity is 99%.

**Q.** What about the Activity [19] of the same compound?
**A.** The Activity was 97%.

**Q.** What about the Activity [20] of the same compound?
**A.** Its Activity is 89%.

**Q.** What about the Activity [21] of the same compound?
**A.** The Activity was 86%.
